Screens as filed in PubChem.
Thrombin inh: blocks human thrombin protease activity; alpha-thrombin, Boc-VPR-AMC fluorogenic substrate cleavage; P00734; 0.26% of 220,000 active; AID 1046; inhibition, % at 5 µM;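 active means inhibition at or above 40%; inactive means inhibition below 40%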;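 further: 0% = enzyme with no compound and 100% = wells without enzyme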
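Material: human alpha-thrombin protein. Incubation: reaction at ambient temperature. Technique: fluorescence of released AMC, ex 355 nm, em 460 nm. Control set: no-compound enzyme wells and no-enzyme blanks. Also added: Boc-VPR-AMC substrate, 15 µM final. Buffer or medium: pH 7.5 Tris (50 mM) with NaCl 150 mM, Tween 20 0.05%.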
Furin inhibitor: blocks human furin protease activity. P09958. purified furin, fluorogenic substrate cleavage. inhibition, % at 20 µM or 30 µM. 0.061% of 220,000 active. AID 463115; in the data active means inhibition above about 25%
Target sequence (P09958 108-714 limits assumed): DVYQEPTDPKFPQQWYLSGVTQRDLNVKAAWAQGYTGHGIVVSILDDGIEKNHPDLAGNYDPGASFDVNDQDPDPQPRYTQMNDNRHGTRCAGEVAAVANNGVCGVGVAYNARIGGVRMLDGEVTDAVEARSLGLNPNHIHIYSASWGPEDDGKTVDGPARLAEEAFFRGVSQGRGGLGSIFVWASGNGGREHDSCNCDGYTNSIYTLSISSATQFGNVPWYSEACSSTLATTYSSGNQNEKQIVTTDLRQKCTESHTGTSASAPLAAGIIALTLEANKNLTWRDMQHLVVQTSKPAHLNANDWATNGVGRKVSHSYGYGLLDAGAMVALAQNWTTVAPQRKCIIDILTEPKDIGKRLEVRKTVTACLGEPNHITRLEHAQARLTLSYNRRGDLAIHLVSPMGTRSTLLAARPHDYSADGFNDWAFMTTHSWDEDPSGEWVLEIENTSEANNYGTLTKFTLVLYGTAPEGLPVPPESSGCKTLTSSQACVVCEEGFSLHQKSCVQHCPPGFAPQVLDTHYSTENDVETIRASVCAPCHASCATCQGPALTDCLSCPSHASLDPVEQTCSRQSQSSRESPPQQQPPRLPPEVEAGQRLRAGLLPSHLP
FXIIa inh 1536: inhibitors of human coagulation factor XIIa. P00748. purified FXIIa, Boc-QGR-AMC fluorogenic substrate, 2 h. inhibition, % at 5 µM. 0.3% of 220,000 active. AID 800; in the data active means inhibition above about 40%;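 further: 0% = enzyme with no compound and 100% = blank without enzyme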
KLK5 inh: blocks human kallikrein 5 protease activity; Q9Y337; recombinant hK5, fluorogenic AMC substrate cleavage; inhibition, % at 5 µM; 0.59% of 210,000 active; AID 873;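 active means inhibition of 40% or more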;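 further: 0% = enzyme controls without compound and 100% = no-enzyme blanks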
FXIa inh 1536: inhibitors of human coagulation factor XIa; P03951; AID 798; inhibition, % at 5 µM; 0.14% of 220,000 active; purified FXIa, Boc-Glu-Ala-Arg-AMC fluorogenic substrate;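 active means inhibition of at least 40%; inactive means inhibition below 40%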;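 further: fluorescence of freed AMC excited at 355 nm; 0% = enzyme without compound and 100% = no enzyme blank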
* marks the source's active call; other numbers are inactive results; x = no result shown. Sampled rows, rich in hits. Any-hit rate of the full collection: about 1.1%.

SMILES	Thrombin inh	Furin inhibitor	FXIIa inh 1536	KLK5 inh	FXIa inh 1536
C/C(Cc1ccccc1)=N\NC(=O)CNC(=O)c1ccc(Cl)cc1Cl	3.5	-12.5	86.4*	78.0*	12.1
C=C(CCC(=O)c1ccccc1)C(=O)c1ccccc1	40.9*	-9.2	-6.2	19.0	-1.5
Cc1noc(C)c1N=Nc1ccccc1C(=O)O	2.1	-32.7	11.7	x	-0.3
O=C1Nc2ccc(NS(=O)(=O)c3cccs3)c3cccc1c23	4.4	-22.8	19.6	-22.2	3.5
CC(=O)Nc1cccc(C(=O)N/N=C/c2ccc(C)o2)c1	-6.7	0.1	1.5	2.2	-3.1
CSc1cc(C)n(-c2ccccc2)c(=S)c1C(C)=O	20.2	-11.1	17.8	46.1*	1.8
O=C1c2cccc3cccc(c23)C(=O)N1c1ccccn1	6.2	-2.1	29.1	47.3*	33.6
COc1ccc(CCN(Cc2cc3ccc(C)cc3n3nnnc23)C(C)=O)cc1OC	13.2	-14.0	9.6	-3.7	1.1
CSc1sc(C(=O)N(C)C)c2c1S(=O)(=O)N(C)c1ccccc1-2	-7.4	-6.8	2.9	-2.9	-3.0
CC(/C=N/NC(=O)c1cc(C(C)C)[nH]n1)=C\c1ccccc1	46.5*	-14.7	-4.7	28.7	4.1
COc1ccc(Br)cc1/C=N/NC(=O)CN1CCN(Cc2ccccc2)CC1	-6.2	-1.6	4.5	40.9*	-16.8
Cc1csc(SCC(=O)NCc2ccccc2Cl)n1	47.6*	-2.1	21.1	35.2	25.5
O=C(COC(=O)C1CCN(C(=O)c2ccc(Cl)cc2)CC1)NC1CCS(=O)(=O)C1 (stereo not given)	-3.4	-15.2	9.5	2.0	1.1
O=C(CSc1nnc(SCc2cccc3ccccc23)s1)N=Nc1c(O)[nH]c2ccccc12	11.4	-16.8	1.0	-1.4	10.3
CC(C)(C)c1ccc(C(=O)Nc2ccc(NC(=O)c3ccco3)cc2)cc1	0.1	-30.3	10.8	98.8*	10.8
COc1cccc(OC)c1C(=O)N1CCN(Cc2ccccc2C)CC1	-0.4	-25.5	38.6	4.7	4.8
CC(C)CNS(=O)(=O)c1ccc(OCC(=O)NCC2CCCO2)c(Cl)c1 (stereo not given)	-4.6	-9.7	0.1	-5.2	-6.0
CCC(=O)N1CCN=C1SCc1ccccc1	14.0	-35.9	29.1	41.1*	11.4
O=C1CC(N2CCC(c3nc4ccccc4o3)CC2)C(=O)N1c1ccc(F)cc1 (stereo not given)	-1.6	-3.4	-7.1	-21.6	-5.8
Cc1ccc2c(C)c(C(=O)Nc3nnc(C)s3)oc2c1	8.7	-17.2	40.0*	-1.8	22.5
Nc1c(-c2ccccc2)c(CSc2nc3ccccc3[nH]2)nn1-c1cccc(Cl)c1	20.8	-2.1	18.0	23.8	11.4
COc1ccccc1C(=O)OCc1nc(N)nc(Nc2ccccc2C)n1	-15.1	-9.1	0.3	-7.2	-6.3
Cc1cc(NC(=O)COc2nnc(-c3ccccc3)c3ccccc23)no1	12.8	-17.0	23.1	57.7*	7.0
COc1ccc2nc3ccccc3nc2c1N	14.6	0.2	43.5*	19.4	28.8
Cc1c(C(=O)N(Cc2ccccc2)Cc2cccs2)cnn1-c1ccc(Cl)cc1	9.0	4.1	107.3*	43.8*	20.5
SMILES	Thrombin inh	Furin inhibitor	FXIIa inh 1536	KLK5 inh	FXIa inh 1536
CCOc1ccc(-n2c(C)c(C(C)=O)c3cc(OCC(N)=O)ccc32)cc1	-5.2	-22.7	2.8	-4.0	-3.6
Cc1ccc(SCCCCN2C(=O)NC(C)(C)C2=O)cc1	-4.7	32.8*	-1.0	1.2	1.1
S=C(NCc1ccco1)Nc1ccccc1	-7.2	-21.4	7.7	1.0	1.9
CCOC(=O)C1CCCN(C(=O)c2cc3nc(-c4cccc(OC)c4)cc(C(F)(F)F)n3n2)C1 (stereo not given)	18.8	11.4	25.5	54.4*	22.9
CCSc1ccccc1C(=O)Nc1nncs1	4.6	26.7*	6.8	3.4	1.3
Cc1ccc2cc(CN(C(=O)c3cccs3)c3ccccc3)c(=O)[nH]c2c1	17.5	-5.7	73.6*	62.0*	25.1
COc1cccc(NC(=S)N(CCCN2CCN(C)CC2)Cc2ccco2)c1	1.0	-10.5	5.8	0.8	-1.5
O=C(CCCN1C(=O)CCC1=O)Nc1ccccc1F	4.9	-16.1	12.8	2.5	2.8
Cn1cc([N+](=O)[O-])c(C(=O)NNC(=O)c2ccc([N+](=O)[O-])cc2Cl)n1	-3.1	-14.3	6.4	11.8	-3.6
CNc1nc(NCCOC23CC4CC(CC(C4)C2)C3)nc(OCC(F)(F)F)n1	0.7	29.3*	13.2	2.8	10.1
Cc1onc(-c2c(F)cccc2Cl)c1-c1nnc(-c2ccc(C(F)(F)F)cc2)o1	18.2	-4.0	57.4*	33.0	33.0
O=C1C(C=NCCN2CCOCC2)=C(O)c2ccccc21	-3.6	-5.7	5.2	-13.3	3.6
CCc1ccc(C(C(=O)NC2CCCC2)N(C(=O)/C=C/C(=O)Nc2cc(C)on2)c2ccccc2C)cc1 (stereo not given)	-7.0	-18.0	7.0	-22.1	3.1
Cn1c(SCC(=O)NNC(=S)Nc2ccccc2)nnc1-c1ccncc1	50.2*	-6.6	8.3	-3.6	-0.6
COc1cccc(-c2nnc(SCC(=O)NCc3ccc4c(c3)OCO4)n2Cc2ccco2)c1	-19.7	-10.2	-4.6	4.5	0.4
Clc1ccc(-c2ccccc2)nn1	-6.2	-13.8	5.4	45.1*	-8.6
COc1ccc(C(=O)/C=C/Sc2nc3ccccc3o2)cc1	-4.5	-11.9	6.2	-8.3	3.1
Cc1ccc(Cl)cc1NS(=O)(=O)c1c(C)[nH]c(=O)[nH]c1=O	103.9*	-22.0	-0.2	30.1	-2.8
O=C(O)c1cc([N+](=O)[O-])ccc1N1CCCCC1	-4.9	-13.9	9.3	-14.5	7.8
Cc1ccc(S(=O)(=O)NC(=O)N2CCC(C)CC2)cc1	50.1*	-21.6	22.4	39.4	3.6
Cc1nc(NC(=O)/C=C/c2ccccc2)sc1C(=O)N1CCCCC1	11.9	13.3	2.6	-0.3	-4.4
CCc1cc2c(SCC(=O)N(C)C3CCS(=O)(=O)C3)ncnc2s1 (stereo not given)	18.9	2.3	22.6	36.9	51.0*
O=C(O)c1cc(Sc2ccc(Br)cc2)nc2ccccc12	2.6	3.0	36.9	43.2*	31.1
C=CCSc1nnc(-c2cc3c(C(F)(F)F)nn(C)c3s2)n1C	2.7	-9.5	12.2	-16.0	3.9
Cc1nc(C)n(CC(=O)N2CCCC(C(=O)c3cccc4ccccc34)C2)n1 (stereo not given)	0.4	-17.6	7.2	3.9	-0.4
COc1cc(NC(=O)c2ccco2)c(OC)cc1NC(=O)Nc1cccc(Cl)c1	18.3	-24.5	7.0	46.2*	4.6
O=C(CC(Nc1ccc(F)cc1)C(=O)O)c1ccccc1 (stereo not given)	3.6	-10.5	1.8	51.8*	1.0
C/C(CC(=O)NC1CCCC1)=N\NC(=O)c1ccc([N+](=O)[O-])c(Cl)c1	-3.3	-27.4	8.4	-13.7	0.7
COc1ccccc1CN1CCNC(=O)C1CC(=O)N(C)Cc1cnccn1 (stereo not given)	21.9	-16.9	49.3*	41.8*	32.5
